Data on 4 molecules can be found in paper PMC4764081 (Science (New York, N.Y.), 2015).

In series [1] the test system is RPE1 human retinal pigment epithelial cells. Nature of the series: RPE1 passaging assay and flow cytometry. The class given is cell-based. The gist of the method: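 RPE1 cells passaged with inhibitor added on day 0 and washed out on day 8; proliferation followed over serial passages. Data are means ± SD, N = 2.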
Background: In flow cytometry, cells or beads pass a laser one at a time.

The subject of another series is p53. Description: Western blot of p53 in RPE1 cells. It counts as cell-based, human. Conditions: RPE1, without genotoxic stress. Background: In western blotting, separated proteins are transferred to a membrane and probed.
For series [2], the target named is T1, Polo-like kinase 4 (Plk4) (Homo sapiens, UniProt O00444).
T1 sequence (O00444 1-970): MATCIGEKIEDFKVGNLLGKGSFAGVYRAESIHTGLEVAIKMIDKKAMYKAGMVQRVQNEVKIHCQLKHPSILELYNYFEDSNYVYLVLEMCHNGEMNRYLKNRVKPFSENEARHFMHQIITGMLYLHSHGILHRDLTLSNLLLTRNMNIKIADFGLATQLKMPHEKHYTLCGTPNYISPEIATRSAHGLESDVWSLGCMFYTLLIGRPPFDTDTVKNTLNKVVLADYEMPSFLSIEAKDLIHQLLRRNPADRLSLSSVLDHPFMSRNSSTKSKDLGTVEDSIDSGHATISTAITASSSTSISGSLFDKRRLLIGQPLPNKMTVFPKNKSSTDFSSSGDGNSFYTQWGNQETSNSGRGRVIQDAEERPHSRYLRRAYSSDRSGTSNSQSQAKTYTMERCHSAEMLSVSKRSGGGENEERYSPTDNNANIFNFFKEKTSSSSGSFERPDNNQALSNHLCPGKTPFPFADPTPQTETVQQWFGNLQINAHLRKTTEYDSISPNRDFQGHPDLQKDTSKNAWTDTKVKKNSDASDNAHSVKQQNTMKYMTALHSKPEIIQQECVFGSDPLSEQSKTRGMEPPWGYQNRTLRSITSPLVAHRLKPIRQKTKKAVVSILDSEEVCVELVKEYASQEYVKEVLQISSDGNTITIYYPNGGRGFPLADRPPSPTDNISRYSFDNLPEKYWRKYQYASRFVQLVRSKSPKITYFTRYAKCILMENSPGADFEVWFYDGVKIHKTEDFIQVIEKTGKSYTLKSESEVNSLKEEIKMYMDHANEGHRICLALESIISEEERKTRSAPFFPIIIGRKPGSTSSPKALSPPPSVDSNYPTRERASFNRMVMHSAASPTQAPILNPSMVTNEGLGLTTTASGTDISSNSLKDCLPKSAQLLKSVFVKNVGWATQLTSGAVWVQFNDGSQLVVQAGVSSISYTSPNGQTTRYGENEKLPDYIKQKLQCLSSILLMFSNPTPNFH
Description: Plk4 inhibition in vitro. The class given is biochemical. Conditions: read-out: inhibition constant (Ki).

Series [3] deals with centrosomes. Description: centrosome depletion. It counts as cell-based. Conditions: cellular activity.
For a further series, the system named is g-H2A.X foci. Nature of the series: g-H2A.X foci in RPE1 nuclei. The class given is cell-based, human. The settings on record: RPE1 treated cells. The gist of the method: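 γ-H2A.X foci, marking double-strand DNA breaks, counted in nuclei of treated RPE1 cells. Values are means ± SD, N = 3.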
Series [4] has as its system HeLa human cervical carcinoma cells. Description: centriole/centrosome depletion and washout in HeLa cells. The class given is cell-based. In a few lines:
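HeLa cells under continuous treatment scored for foci carrying centriolar and pericentriolar markers at each round of division. Cells were imaged 7 days after inhibitor addition and again 10 days after washout.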

Series [5] relates to RPE1 cells coexpressing centrin-GFP and H2B-RFP. Nature of the series: RPE1 lineage analysis by live-cell imaging. It counts as cell-based, human. Conditions: acute treatment. The gist of the method:
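RPE1 cells coexpressing centrin-GFP and H2B-RFP filmed after inhibitor addition. Both GFP and RFP channels were imaged at first to count centrosomes and follow mother-cell mitosis. Daughter fate was then tracked with RFP only. Arrest was scored as failure to enter mitosis within 48 hours of cell birth, and the percentage arresting per generation was reported; N = 2.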

Series [6] deals with NIH/3T3 cells induced to overexpress Plk4-GFP. Nature of the series: centriole amplification in cells overexpressing wild-type or G95L Plk4-GFP. It counts as cell-based, mouse.
Series [7] relates to multiciliated Xenopus epithelial cells. Nature of the series: centriole number in multiciliated Xenopus epithelial cells. It counts as cell-based.
In another series the test system is HeLa cells. Description: mitotic duration by imaging, HeLa. The class given is cell-based, human. The settings on record: centrosome-less HeLa cells.
Another series concerns NIH/3T3 cells. Description: mitotic duration by imaging, NIH/3T3. The settings on record: centrosome-less NIH/3T3 cells. The class given is cell-based, mouse.
Series [8] concerns RPE1 cells expressing G95L Plk4. Description: RPE1 Plk4 G95L knock-in cells, centrosome number and passaging. The class given is cell-based, human. Conditions: RPE1, both endogenous PLK4 alleles G95L.
Series [9] relates to centrosomes. Description: centrosome amplification in cells. The class given is cell-based. The settings on record: fig. S1.

Regarding `CCOc1cc(C(C)(C)C)ccc1C1=N[C@@](C)(c2ccc(Cl)cc2)[C@@](C)(c2ccc(Cl)cc2)N1C(=O)N1CCN(CCCS(C)(=O)=O)CC1` [R7112, reference compound], the proliferation after washout entry in series [1] (RPE1, addition day 0, washout day 8) was “resumption of proliferation”. For the same molecule, the “effect on p53 levels” value in the series on p53 is given as “raised p53 levels”.

One may read the Ki as a measure of affinity in units of concentration, obtained from inhibition or displacement. On to `COc1c(Nc2cc(C)[nH]n2)nc(Sc2ccc(S(=O)(=O)Cc3cccc([N+](=O)[O-])c3F)cc2F)nc1N1CCCCC1` [centrinone-B], for which the Ki in [2] is 0.6 nM. Also, the “centrosome depletion at (concentration)” value in the series with centrosomes [3] amounted to 500 nM.

As to `COc1c(Nc2cc(C)[nH]n2)nc(Sc2ccc(S(=O)(=O)Cc3cccc([N+](=O)[O-])c3F)cc2F)nc1N1CCOCC1` [centrinone], the g-H2A.X foci abundance result in the series on g-H2A.X foci was “not more abundant”. Besides, the “reversibility of centriole loss” value in series [4] (10 days after washout) is “fully reversible”. Besides, in [4] (at each round of cell division), the “effect on centriolar and pericentriolar material foci” value was “progressive reduction”. Besides, in series [1] (RPE1, 12-day passaging assay and flow cytometry), the “effect on cell cycle” value is “cell cycle arrest in G1”. Also, the “fraction of progeny arrested” value in [5] (one-centrosome progeny of pioneer one-centrosome mothers) came out at 25.5%; in series [5] (progeny of pioneer zero-centrosome mothers) it was 70%; in [5] (zero-centrosome progeny of pioneer one-centrosome mothers), 33.0%. Besides, the “centrosome depletion at (concentration)” value in the series with centrosomes [3] is on record as 100 nM. The “effect on centriole amplification” value in series [6] is recorded as “blocked centriole amplification”. Further, the “effect on centriole number” value in series [7] is “reduced centriole number”. In addition, the “increase of mitotic duration” value in the series with HeLa cells is approximately 1 h; in the series on NIH/3T3 cells, approximately 20 min. Further, the “centrosome loss or proliferation arrest” value in series [8] is recorded as “did not lead to centrosome loss or proliferation arrest”.

Turning to `COc1ccc2c(c1)[C@]1(C[C@H]1c1ccc3c(/C=C/c4ccc(CN5C[C@@H](C)O[C@@H](C)C5)cc4)n[nH]c3c1)C(=O)N2` [CFI-400945], the “effect on centrosome number” value in the series on centrosomes [9] is given as “induces centrosome amplification”.
